We go through four compounds from ChEMBL document CHEMBL1149183, “Novel benzo[1,4]diazepin-2-one derivatives as endothelin receptor antagonists” (J Med Chem, 2004).

A word on the IC50: it is the point on the concentration scale where inhibition reaches its midpoint. For orientation: pA2 means a measure of antagonist potency on a negative log scale. High values mean a more potent antagonist, low ones a weaker antagonist.

Series [1] is described as follows: Log D value was evaluated. It is filed as physicochemical. As to conditions: octanol/water, pH 7.4; read-out: Log D7.4. A digest of the protocol: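 Shake-flask partition, n-octanol versus aqueous phase buffered to pH 7.4 (67 mM KH2PO4/67 mM Na2HPO4), volume ratio 1:9; both phases assayed by HPLC.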
The target of another series is Cytochrome P450 2C9 (Homo sapiens, UniProt P11712). In words: Inhibition of human cytochrome P450 2C9. It is filed as ADME. The essentials: (§1)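 Human liver microsomes with isoform marker reactions near substrate Km: diclofenac 4'-hydroxylation (2C9), dextromethorphan […] (2D6), midazolam 1'-hydroxylation (3A4); metabolite formation by LC-MS/MS; IC50 reported.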

For another series, the target named is Cytochrome P450 3A4 (Homo sapiens, UniProt P08684). In words: Inhibition of human cytochrome P450 3A4. It is filed as ADME. The essentials: as §1
In the next series the target is Cytochrome P450 2D6 (Homo sapiens, UniProt P10635). In words: Inhibition of human cytochrome P450 2D6. It is filed as ADME. A digest of the protocol: as §1
Series [2] concerns the target T1, Endothelin receptor type B (Homo sapiens, UniProt P24530).
T1 sequence (P24530 whole entry): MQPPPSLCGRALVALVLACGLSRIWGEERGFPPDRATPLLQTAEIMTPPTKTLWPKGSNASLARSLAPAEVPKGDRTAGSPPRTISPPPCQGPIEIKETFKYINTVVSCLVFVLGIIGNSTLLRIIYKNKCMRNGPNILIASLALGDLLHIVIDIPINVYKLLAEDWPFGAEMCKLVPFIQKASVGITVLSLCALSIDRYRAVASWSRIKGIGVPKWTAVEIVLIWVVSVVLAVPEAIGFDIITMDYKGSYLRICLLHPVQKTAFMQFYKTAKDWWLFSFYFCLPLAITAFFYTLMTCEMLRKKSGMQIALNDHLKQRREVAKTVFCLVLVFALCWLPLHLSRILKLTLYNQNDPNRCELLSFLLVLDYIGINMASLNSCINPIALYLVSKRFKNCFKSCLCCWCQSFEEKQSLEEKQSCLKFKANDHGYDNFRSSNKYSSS
The experiment in a line: Antagonist activity towards human recombinant Endothelin B receptor expressed in chinese hamster ovary (CHO) cells determined using [125I]ET1 as radioligand. It is filed as functional, cell-based.

The target of the next series is T2, Endothelin-1 receptor (Homo sapiens, UniProt P25101).
T2 sequence (P25101 whole entry): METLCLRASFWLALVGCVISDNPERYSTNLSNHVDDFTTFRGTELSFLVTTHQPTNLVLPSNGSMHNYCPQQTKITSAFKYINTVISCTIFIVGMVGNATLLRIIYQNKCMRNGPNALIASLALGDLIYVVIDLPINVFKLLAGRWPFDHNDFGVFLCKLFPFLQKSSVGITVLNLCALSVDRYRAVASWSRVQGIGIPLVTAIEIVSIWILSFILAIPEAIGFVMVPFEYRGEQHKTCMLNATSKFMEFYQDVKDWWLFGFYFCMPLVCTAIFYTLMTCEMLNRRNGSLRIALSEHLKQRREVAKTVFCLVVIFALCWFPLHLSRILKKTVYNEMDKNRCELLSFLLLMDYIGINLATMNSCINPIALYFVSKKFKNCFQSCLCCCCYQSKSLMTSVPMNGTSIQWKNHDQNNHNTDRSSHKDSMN
In words: Antagonist activity towards human recombinant Endothelin A receptor expressed in chinese hamster ovary (CHO) cells determined using [125I]ET1 as radioligand. In kind it is functional, cell-based.

Series [3] has as its system Rattus norvegicus. The experiment in a line: In vivo area between curve (ABC) as calculated from the blood pressure recordings before and after administration of 30 mg/kg to hypertensive Dahl salt sensitive rats; number of rats=10. It is filed as functional. A digest of the protocol: (§2)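 Single oral dose of 30 mg/kg suspended in 10% arabic gum to hypertensive Dahl salt-sensitive rats carrying telemetry for arterial pressure and heart rate; area between pre- and post-treatment pressure curves calculated; fall in mean arterial pressure and duration of action also taken from recordings.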

The species entered for series [4] is Rattus norvegicus. In words: Duration of action of compound for reducing the blood pressure of rats was determined. It is filed as functional. The essentials: as §2
For series [5], the species on record is Rattus norvegicus. In words: Maximum effect on reduction of mean arterial blood pressure was determined in rats. In kind it is functional. The essentials:
as §2

For series [6], the target named is T3, Endothelin receptor (Rattus norvegicus, UniProt P26684+P21451).
T3 sequence (P26684 whole entry): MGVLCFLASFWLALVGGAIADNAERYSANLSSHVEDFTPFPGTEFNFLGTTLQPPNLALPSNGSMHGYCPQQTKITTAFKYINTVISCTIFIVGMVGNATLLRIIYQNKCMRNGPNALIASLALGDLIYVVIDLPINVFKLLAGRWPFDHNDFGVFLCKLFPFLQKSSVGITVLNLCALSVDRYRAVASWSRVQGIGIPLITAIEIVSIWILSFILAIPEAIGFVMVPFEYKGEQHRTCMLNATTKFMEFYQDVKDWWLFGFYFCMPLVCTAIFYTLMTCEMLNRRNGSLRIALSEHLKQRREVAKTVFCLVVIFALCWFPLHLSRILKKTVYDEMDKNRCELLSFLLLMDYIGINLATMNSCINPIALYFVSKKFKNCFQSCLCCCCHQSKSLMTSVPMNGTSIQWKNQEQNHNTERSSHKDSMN
T3 sequence (P21451 whole entry): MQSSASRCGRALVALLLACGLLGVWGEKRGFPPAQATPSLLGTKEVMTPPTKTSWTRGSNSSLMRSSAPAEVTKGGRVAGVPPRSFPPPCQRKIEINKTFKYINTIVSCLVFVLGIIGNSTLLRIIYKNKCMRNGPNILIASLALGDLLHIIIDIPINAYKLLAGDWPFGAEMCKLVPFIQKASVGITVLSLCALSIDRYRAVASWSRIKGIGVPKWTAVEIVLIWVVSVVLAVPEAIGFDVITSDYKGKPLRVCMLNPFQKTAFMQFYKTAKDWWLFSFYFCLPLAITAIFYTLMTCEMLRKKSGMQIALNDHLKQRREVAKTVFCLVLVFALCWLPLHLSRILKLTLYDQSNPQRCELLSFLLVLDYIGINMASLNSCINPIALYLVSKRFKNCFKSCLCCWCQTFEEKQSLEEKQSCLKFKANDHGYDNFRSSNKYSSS
The experiment in a line: Inhibitory potency at native endothelin A and B receptors by inhibiting sarafotoxin Sf6 contractions of rat tracheal rings. It is filed as functional.

In series [7] the target is T3, Endothelin receptor. The experiment in a line: Inhibitory potency at native endothelin A and endothelin B receptors by inhibiting endothelin-1 contractions of rat aortic rings. It is filed as functional.
In series [8] the test system is Rattus norvegicus. The experiment in a line: In vivo area between curve (ABC) as calculated from the blood pressure recordings before and after administration of 30 mg/kg to hypertensive Dahl salt sensitive rats; number of rats=14. It is filed as functional. The essentials: as §2
Series [9] relates to Rattus norvegicus. The experiment in a line: In vivo area between curve (ABC) as calculated from the blood pressure recordings before and after administration of 30 mg/kg to hypertensive Dahl salt sensitive rats; number of rats=15. In kind it is functional. A digest of the protocol:
as §2

Series [10] relates to Rattus norvegicus. In words: In vivo area between curve (ABC) as calculated from the blood pressure recordings before and after administration of 30 mg/kg to hypertensive Dahl salt sensitive rats; number of rats=6. In kind it is functional. The essentials:
as §2

Cytochrome P450 2D6, sequence (P10635 whole entry): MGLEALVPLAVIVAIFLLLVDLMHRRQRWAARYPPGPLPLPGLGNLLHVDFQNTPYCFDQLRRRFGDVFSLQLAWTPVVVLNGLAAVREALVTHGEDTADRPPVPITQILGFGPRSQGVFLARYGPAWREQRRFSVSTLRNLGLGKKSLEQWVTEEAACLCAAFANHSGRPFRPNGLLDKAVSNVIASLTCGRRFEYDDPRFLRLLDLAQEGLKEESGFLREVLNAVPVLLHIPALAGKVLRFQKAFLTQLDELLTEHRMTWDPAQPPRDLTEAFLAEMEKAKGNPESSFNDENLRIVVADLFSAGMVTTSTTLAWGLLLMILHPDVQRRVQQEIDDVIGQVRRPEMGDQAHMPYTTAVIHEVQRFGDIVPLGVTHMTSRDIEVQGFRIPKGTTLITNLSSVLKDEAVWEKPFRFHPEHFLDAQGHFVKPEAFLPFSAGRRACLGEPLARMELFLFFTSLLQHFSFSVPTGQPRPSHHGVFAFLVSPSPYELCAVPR
Cytochrome P450 2C9, sequence (P11712 whole entry, canonical isoform): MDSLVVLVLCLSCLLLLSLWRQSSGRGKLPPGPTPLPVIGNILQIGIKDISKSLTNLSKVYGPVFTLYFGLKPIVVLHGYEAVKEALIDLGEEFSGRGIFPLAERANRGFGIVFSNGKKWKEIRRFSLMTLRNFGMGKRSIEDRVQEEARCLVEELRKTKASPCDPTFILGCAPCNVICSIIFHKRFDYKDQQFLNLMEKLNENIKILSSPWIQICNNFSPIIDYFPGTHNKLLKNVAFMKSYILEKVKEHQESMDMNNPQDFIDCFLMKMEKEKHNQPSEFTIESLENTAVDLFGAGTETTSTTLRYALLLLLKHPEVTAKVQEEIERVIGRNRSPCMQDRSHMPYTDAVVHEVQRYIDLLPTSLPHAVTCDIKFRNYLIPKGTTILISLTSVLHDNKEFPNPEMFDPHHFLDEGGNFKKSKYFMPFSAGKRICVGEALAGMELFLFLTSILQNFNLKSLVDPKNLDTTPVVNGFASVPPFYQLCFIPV
Cytochrome P450 3A4, sequence (P08684 whole entry): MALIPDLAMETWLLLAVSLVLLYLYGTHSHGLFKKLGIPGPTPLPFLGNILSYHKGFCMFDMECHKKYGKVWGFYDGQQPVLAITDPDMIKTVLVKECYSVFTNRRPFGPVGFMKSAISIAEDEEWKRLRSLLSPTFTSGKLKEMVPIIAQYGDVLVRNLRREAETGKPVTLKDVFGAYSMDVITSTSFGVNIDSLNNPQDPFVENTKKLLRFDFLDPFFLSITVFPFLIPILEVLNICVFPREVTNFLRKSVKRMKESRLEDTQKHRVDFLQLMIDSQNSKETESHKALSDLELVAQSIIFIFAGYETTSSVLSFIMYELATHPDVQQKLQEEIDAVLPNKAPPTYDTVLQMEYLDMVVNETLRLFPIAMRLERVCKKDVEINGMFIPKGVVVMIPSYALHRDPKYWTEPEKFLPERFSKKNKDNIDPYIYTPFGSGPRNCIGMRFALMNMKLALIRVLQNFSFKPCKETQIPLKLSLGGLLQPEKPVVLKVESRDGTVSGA

Turning to `Cc1cc(C)nc(O[C@H](C(=O)O)[C@@]2(c3ccccc3)NCC(=O)N(Cc3c(F)cc(F)cc3F)c3ccccc32)n1` (racemic), in series [1], the logD stood at 0.4. Moreover, the IC50 on Cytochrome P450 2C9 was over 50 µM; against Cytochrome P450 3A4 it was 41 µM; on Cytochrome P450 2D6, over 50 µM; in [2] it was 0.0836 µM; on Endothelin-1 receptor, 0.0025 µM. In the series on Rattus norvegicus [3], the ABC was 674 mmHg·h. In addition, in the series filed under Rattus norvegicus [4], the Duration of action turned out to be 54 h. The compound further returned a Max effect in the series filed under Rattus norvegicus [5] of -21 mmHg. The pA2 on Endothelin receptor [6] was 6.18; at Endothelin receptor [7], 8.18.

For the compound `Cc1cc(C)cc(O[C@H](C(=O)O)[C@@]2(c3ccccc3)NCC(=O)N(Cc3c(F)cc(F)cc3F)c3ccccc32)c1` (racemic), the logD in series [1] worked out at 2.1. Moreover, the IC50 against Cytochrome P450 2C9 was 15 µM; at Cytochrome P450 3A4 it was 14 µM; against Cytochrome P450 2D6 it was over 50 µM; in [2], 0.565 µM; on Endothelin-1 receptor it was 0.0172 µM. Moreover, in the series on Rattus norvegicus [8], the ABC was 483 mmHg·h. The Duration of action in the series filed under Rattus norvegicus [4] was determined as 32 h. The compound further came in with a Max effect in the series listed under Rattus norvegicus [5] of -28 mmHg. Further, the pA2 turned out to be 7.02 on Endothelin receptor [6] and 8.27 at Endothelin receptor [7].

`Cc1cc(C)nc(O[C@H](C(=O)O)[C@@]2(c3cccc(-c4ccccc4)c3)NCC(=O)N(Cc3c(F)cc(F)cc3F)c3ccccc32)n1` (racemic): in series [1], the logD came out at 1.8. In addition, the concentration for half-maximal inhibition (IC50) was 28 µM at Cytochrome P450 2C9; 7 µM at Cytochrome P450 3A4; over 50 µM at Cytochrome P450 2D6; 0.0898 µM in series [2]; 0.0079 µM on Endothelin-1 receptor. Further, in the series on Rattus norvegicus [9], the ABC was 250 mmHg·h. For the same compound, the Duration of action in the series listed under Rattus norvegicus [4] was 24 h. For the same compound, the Max effect in the series filed under Rattus norvegicus [5] is recorded as -12 mmHg. Also, the results for the pA2 at Endothelin receptor [6] and at Endothelin receptor [7] were 7.07 and 9.03, respectively.

`CCCCc1cccc([C@]2([C@H](Oc3nc(C)cc(C)n3)C(=O)O)NCC(=O)N(Cc3c(F)cc(F)cc3F)c3ccccc32)c1` (racemic): in series [1], the logD was determined as 2.3. Also, the IC50 against Cytochrome P450 2C9 was 15 µM; against Cytochrome P450 3A4, 5 µM; against Cytochrome P450 2D6 it was over 50 µM; in [2], 0.0332 µM; at Endothelin-1 receptor it was 0.0139 µM. In addition, the ABC in the series on Rattus norvegicus [10] was 214 mmHg·h. The same compound displayed a Duration of action in the series listed under Rattus norvegicus [4] of 18 h. The compound also gave a Max effect in the series listed under Rattus norvegicus [5] of -13 mmHg. Also, the pA2 at Endothelin receptor [6] came out at 7.72; at Endothelin receptor [7] it was 8.36.
